Measured values from paper PMC12318077 (Scientific Reports, 2025).

How the values were obtained:
[1] = system: L. tropica promastigotes; experiment: Promastigotes proliferation assessment by MTT assay; type: cell-based, Leishmania tropica; conditions: for IC50: 48 h
[2] = Cytotoxicity assay; type: cell-based; conditions: human, 5% suspension of human blood erythrocytes
In short: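 Test compound (25–426 µM) incubated with a 5% suspension of human blood erythrocytes at 37 °C for 3 h. 0.1% DMSO served as the negative control and 0.5% Triton X-100 as the positive control. Samples were spun at 1000 × g for 10 min, and released hemoglobin was read at 576 nm. Percent hemolysis was calculated and CC50 derived by linear interpolation. Triplicates, mean ± SD.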

| Compound | IC50 ([1]; L. tropica promastigotes, MTT, dose range 25–426 µM) [µM] | IC50 ([1]; Leishmania tropica) [µM] | CC50 at 3 h [2] [µM] | SI index (IC50/CC50 µM) ([1]; ratio of hemolysis CC50 and L. tropica IC50) |
| --- | --- | --- | --- | --- |
| 5,5′,5″-(nitrilotris(ethane-2,1-diyl))tris(3-(4-ethylphenyl)-1,3,5-thiadiazinane-2-thione) [Compound T24] | 26.9 |  |  |  |
| Cc1cc(C)c(N2CSC(=S)N(CCN(CCN3CN(c4c(C)cc(C)cc4C)CSC3=S)CCN3CN(c4c(C)cc(C)cc4C)CSC3=S)C2)c(C)c1 [Compound T25, 3,3′,3″-(nitrilotris(ethane-2,1-diyl))tris(5-mesityl-1,3,5-thiadiazinane-2-thione)] |  | 27.7 | 89.7 |  |
| CCCCN1CN(CC(=O)O)CSC1=S [BG, 2-(5-Butyl-6-thioxo-1,3,5-thiadiazinan-3-yl) acetic acid] |  |  | 376 |  |
| C[C@@H]1[C@H](O)[C@@H](C)/C=C/C=C/C=C/C=C/C=C/C=C/C=C/[C@H](O[C@@H]2O[C@H](C)[C@@H](O)[C@H](N)[C@@H]2O)C[C@@H]2O[C@](O)(C[C@@H](O)C[C@@H](O)[C@H](O)CC[C@@H](O)C[C@@H](O)CC(=O)O[C@H]1C)C[C@H](O)[C@H]2C(=O)O [Amp-B, Amphotericin B, reference compound] |  | 15.7 |  | 0.18 |
| CCCN1CN(CC(=O)O)CSC1=S [PG, 2-(5-propyl-6-thioxo-1,3,5-thiadiazinan-3-yl)acetic acid] |  | 82.8 | 402 |  |
